Assay results as given in ChEMBL document CHEMBL4229344 (Eur J Med Chem, 2018).

How the values were obtained:
[1] = Cytotoxicity against mouse BA/F3 cells after 72 hrs by CellTiter-Glo or CCK-8 assay; format: cell-based, BaF3
Method in brief: (§1)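 Parental BaF3 or IL-3-independent TEL-kinase BaF3 lines, made by retroviral infection and puromycin selection, grown in RPMI 1640 with 10% FBS. Cells seeded at 1–3 × 10^4 cells/mL with serial compound concentrations for 72 h. Viability read by CellTiter-Glo luminescence or CCK-8 absorbance at 450/655 nm and normalised to DMSO. GI50 obtained by triplicate testing with linear regression. Selectivity is the ratio of the two GI50 values.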

[2] = molecular target: Platelet-derived growth factor receptor alpha (Homo sapiens, UniProt P16234)
Chain of Platelet-derived growth factor receptor alpha (P16234 whole entry): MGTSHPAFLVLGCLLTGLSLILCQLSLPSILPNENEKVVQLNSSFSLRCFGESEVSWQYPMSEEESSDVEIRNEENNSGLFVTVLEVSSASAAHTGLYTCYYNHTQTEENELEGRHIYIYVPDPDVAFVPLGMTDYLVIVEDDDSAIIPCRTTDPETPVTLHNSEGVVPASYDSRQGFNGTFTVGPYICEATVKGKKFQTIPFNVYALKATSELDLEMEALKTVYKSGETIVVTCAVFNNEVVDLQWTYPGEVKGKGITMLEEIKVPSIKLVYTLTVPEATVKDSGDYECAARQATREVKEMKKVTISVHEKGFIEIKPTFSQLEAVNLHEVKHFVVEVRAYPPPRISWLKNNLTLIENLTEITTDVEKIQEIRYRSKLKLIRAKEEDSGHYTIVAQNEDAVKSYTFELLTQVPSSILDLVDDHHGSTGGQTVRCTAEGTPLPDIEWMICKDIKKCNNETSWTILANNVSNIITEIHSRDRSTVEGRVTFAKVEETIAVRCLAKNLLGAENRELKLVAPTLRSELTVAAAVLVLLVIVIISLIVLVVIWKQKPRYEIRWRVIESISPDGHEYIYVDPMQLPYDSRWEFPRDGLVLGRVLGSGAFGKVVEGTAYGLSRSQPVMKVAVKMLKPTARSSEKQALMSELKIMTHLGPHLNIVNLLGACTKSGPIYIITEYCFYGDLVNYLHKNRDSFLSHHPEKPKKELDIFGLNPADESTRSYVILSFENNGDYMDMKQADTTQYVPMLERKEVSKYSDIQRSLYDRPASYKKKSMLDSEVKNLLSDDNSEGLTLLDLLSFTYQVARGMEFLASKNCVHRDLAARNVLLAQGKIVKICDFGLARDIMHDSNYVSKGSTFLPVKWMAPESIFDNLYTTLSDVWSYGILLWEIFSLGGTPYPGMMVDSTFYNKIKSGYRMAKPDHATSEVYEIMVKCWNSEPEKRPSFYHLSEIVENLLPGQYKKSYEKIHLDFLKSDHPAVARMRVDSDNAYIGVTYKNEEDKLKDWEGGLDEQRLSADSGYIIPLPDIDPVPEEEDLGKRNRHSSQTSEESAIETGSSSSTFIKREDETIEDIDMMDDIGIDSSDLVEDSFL

[3] = molecular target: Vascular endothelial growth factor receptor 2 (Homo sapiens) (UniProt P35968)
Chain of Vascular endothelial growth factor receptor 2 (Homo sapiens) (P35968 whole entry, the tested form may be a part): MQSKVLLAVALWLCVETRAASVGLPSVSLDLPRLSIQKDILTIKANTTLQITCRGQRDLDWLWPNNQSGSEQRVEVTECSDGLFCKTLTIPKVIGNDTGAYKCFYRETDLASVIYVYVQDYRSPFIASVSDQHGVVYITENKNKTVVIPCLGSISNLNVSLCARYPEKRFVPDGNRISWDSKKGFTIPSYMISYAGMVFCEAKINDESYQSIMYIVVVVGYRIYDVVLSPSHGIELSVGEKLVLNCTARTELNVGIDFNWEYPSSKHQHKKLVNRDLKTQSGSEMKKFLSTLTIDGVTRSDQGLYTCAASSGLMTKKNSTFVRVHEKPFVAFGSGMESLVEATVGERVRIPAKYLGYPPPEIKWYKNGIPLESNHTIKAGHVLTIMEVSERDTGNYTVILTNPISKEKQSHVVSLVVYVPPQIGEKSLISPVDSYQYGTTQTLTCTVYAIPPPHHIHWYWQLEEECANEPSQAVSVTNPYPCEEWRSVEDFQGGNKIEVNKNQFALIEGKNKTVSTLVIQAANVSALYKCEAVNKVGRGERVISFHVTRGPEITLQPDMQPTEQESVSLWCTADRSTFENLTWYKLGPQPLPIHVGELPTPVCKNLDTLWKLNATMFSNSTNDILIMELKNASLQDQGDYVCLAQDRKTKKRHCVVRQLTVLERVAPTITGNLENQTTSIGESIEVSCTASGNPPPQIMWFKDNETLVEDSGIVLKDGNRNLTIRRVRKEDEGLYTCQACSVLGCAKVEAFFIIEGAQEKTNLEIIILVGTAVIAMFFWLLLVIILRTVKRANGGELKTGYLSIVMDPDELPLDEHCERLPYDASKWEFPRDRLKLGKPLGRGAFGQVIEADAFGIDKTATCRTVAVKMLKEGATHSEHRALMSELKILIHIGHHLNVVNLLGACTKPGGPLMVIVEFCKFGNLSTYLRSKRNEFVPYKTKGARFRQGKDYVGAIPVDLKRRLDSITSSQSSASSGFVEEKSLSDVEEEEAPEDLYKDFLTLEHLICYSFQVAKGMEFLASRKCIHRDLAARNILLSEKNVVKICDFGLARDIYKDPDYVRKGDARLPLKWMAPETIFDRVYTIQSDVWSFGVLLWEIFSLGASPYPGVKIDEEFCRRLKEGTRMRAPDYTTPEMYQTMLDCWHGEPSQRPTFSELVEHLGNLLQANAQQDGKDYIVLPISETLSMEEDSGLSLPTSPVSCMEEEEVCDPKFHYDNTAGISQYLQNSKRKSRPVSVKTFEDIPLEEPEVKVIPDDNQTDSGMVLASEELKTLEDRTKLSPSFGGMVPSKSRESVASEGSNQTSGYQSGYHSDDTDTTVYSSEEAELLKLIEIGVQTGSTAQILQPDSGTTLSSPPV

[4] = molecular target: Platelet-derived growth factor receptor beta (Homo sapiens, UniProt P09619); experiment: Inhibition of TEL-fused PDGFRbeta (unknown origin) expressed in mouse BA/F3 cells assessed as growth inhibition after 72 hrs by CellTiter-Glo or CCK-8 assay; format: cell-based; method in brief: as §1
Chain of Platelet-derived growth factor receptor beta (P09619 whole entry, the tested form may be a part): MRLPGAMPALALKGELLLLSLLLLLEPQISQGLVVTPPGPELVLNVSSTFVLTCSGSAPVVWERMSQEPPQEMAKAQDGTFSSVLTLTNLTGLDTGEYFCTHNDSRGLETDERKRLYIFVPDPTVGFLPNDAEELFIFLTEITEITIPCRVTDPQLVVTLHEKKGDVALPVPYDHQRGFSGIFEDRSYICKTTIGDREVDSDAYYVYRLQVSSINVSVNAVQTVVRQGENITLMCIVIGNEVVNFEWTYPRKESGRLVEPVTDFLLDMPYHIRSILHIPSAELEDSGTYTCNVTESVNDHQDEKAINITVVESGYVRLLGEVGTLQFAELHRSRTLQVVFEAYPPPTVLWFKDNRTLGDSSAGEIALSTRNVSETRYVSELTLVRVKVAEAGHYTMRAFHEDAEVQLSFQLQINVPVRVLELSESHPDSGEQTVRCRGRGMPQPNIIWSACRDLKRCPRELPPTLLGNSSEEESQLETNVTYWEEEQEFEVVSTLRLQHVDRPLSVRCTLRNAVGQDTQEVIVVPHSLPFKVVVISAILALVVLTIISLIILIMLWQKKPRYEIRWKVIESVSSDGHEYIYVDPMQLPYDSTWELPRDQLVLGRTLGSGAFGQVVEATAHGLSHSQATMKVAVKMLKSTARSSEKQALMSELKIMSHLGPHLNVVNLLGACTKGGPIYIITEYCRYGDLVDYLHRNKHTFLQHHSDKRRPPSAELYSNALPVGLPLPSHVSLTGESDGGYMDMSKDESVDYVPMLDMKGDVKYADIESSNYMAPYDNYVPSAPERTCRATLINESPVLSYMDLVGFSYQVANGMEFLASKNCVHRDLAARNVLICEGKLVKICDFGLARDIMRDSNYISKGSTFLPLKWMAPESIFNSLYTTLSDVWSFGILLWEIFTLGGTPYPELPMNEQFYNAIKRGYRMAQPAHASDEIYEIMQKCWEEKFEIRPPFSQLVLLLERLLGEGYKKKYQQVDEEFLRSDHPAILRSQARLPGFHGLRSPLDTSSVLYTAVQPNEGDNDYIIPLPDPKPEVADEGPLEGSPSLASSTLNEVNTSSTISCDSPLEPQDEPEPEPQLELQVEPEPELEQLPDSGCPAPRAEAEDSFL

[5] = molecular target: Mast/stem cell growth factor receptor Kit (Homo sapiens, UniProt P10721); experiment: Inhibition of TEL-fused c-KIT (unknown origin) expressed in mouse BA/F3 cells assessed as growth inhibition after 72 hrs by CellTiter-Glo or CCK-8 assay; format: cell-based; method in brief: as §1
Chain of Mast/stem cell growth factor receptor Kit (P10721 whole entry, the tested form may be a part): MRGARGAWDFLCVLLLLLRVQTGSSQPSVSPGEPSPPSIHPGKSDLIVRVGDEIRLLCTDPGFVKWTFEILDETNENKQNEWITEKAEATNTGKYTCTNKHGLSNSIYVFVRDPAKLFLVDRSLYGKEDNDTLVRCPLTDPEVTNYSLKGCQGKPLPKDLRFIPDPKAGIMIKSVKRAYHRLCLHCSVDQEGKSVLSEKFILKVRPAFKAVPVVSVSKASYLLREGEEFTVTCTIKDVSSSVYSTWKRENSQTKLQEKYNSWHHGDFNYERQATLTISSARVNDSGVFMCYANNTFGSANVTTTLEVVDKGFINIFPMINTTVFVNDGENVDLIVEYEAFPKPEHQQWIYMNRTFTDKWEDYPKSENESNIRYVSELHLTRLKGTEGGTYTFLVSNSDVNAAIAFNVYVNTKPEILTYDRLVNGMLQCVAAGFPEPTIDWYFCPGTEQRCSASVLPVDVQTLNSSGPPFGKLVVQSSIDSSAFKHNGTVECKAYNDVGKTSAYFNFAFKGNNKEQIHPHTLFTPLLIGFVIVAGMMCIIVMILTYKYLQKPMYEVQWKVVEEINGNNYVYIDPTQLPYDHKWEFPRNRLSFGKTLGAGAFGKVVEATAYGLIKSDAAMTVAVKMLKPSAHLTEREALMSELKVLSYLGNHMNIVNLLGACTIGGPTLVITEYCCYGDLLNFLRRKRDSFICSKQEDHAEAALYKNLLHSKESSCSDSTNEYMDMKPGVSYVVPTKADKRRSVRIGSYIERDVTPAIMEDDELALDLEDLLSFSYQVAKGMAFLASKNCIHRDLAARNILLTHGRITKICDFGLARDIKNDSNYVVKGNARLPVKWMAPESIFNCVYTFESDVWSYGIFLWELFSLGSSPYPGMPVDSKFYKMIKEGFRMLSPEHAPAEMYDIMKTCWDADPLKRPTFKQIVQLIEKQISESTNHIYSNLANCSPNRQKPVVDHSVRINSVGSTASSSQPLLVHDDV

Homo sapiens = species: Homo sapiens; experiment: Selectivity index, ratio of GI50 for TEL-fused PDGFRbeta (unknown origin) expressed in mouse BA/F3 cells to GI50 for TEL-fused PDGFRalpha (unknown origin) expressed in mouse BA/F3 cells; format: cell-based; method in brief: as §1

| Compound | GI50 [2] [nM] | GI50 [3] [nM] | GI50 [4] [nM] | GI50 [5] [nM] | GI50 at 72 h [1] [nM] | RatioGI50 (Homo sapiens) |
| --- | --- | --- | --- | --- | --- | --- |
| C=CC(=O)NCc1cccc(C(=O)Nc2ccc(C)c(Nc3nccc(-c4cccnc4)n3)c2)c1 | 160 | > 10000 | 244 | 4750 | > 10000 | – |
| CCN(CC)CCN(Cc1ccc(C(=O)Nc2ccc(C)c(Nc3nccc(-c4cccnc4)n3)c2)cc1)C(=O)c1cccnc1 | 33 | > 10000 | 699 | > 10000 | > 10000 | – |
| Cc1ccc(NC(=O)c2ccc(CN(CCO)C(=O)c3cccnc3)cc2)cc1Nc1nccc(-c2cccnc2)n1 | 353 | > 10000 | 3020 | > 10000 | > 10000 | – |
| C=CC(=O)N(CCN(CC)CC)Cc1ccc(C(=O)Nc2ccc(C)c(Nc3nccc(-c4cccnc4)n3)c2)cc1 | 344 | 4550 | 1100 | 5140 | 5450 | – |
| C=CC(=O)N(CCN(C)C)Cc1ccc(C(=O)Nc2ccc(C)c(Nc3nccc(-c4cccnc4)n3)c2)cc1 | 11 | > 10000 | 350 | > 10000 | > 10000 | > 30 |
| Cc1ccc(NC(=O)c2ccc(CN(CCN(C)C)C(=O)c3ccno3)cc2)cc1Nc1nccc(-c2cccnc2)n1 | 166 | > 10000 | 787 | > 10000 | > 10000 | – |
| Cc1ccc(NC(=O)c2ccc(CN(CCN(C)C)C(=O)C3CC3)cc2)cc1Nc1nccc(-c2cccnc2)n1 | 112 | > 10000 | 437 | > 10000 | > 10000 | – |
| C=CC(=O)Nc1ccc(C(=O)Nc2ccc(C)c(Nc3nccc(-c4cccnc4)n3)c2)cc1 | – | 2030 | 757 | 2940 | 5600 | – |
| CCC(=O)Nc1ccc(C(=O)Nc2ccc(C)c(Nc3nccc(-c4cccnc4)n3)c2)cc1 | 12 | 6270 | 888 | 4940 | > 10000 | – |
| Cc1ccc(NC(=O)c2ccc(CN(CCO)C(=O)CN(C)C)cc2)cc1Nc1nccc(-c2cccnc2)n1 | 363 | > 10000 | 3880 | > 10000 | > 10000 | – |
| CCC(=O)N(CCN(C)C)Cc1ccc(C(=O)Nc2ccc(C)c(Nc3nccc(-c4cccnc4)n3)c2)cc1 | 36 | > 10000 | 504 | > 10000 | > 10000 | 14 |
| Cc1ccc(NC(=O)c2ccc(CN(CCN3CCCC3)C(=O)c3cccnc3)cc2)cc1Nc1nccc(-c2cccnc2)n1 | 39 | > 10000 | 934 | > 10000 | > 10000 | – |
| Cc1ccc(NC(=O)c2ccc(CN(CCN(C)C)C(=O)CN(C)C)cc2)cc1Nc1nccc(-c2cccnc2)n1 | 120 | > 10000 | 9200 | > 10000 | > 10000 | – |
| Cc1ccc(NC(=O)c2ccc(NC(=O)c3cccnc3)cc2)cc1Nc1nccc(-c2cccnc2)n1 | 13 | 882 | 583 | 426 | 1700 | – |
| Cc1ccc(NC(=O)c2ccc(CNC(=O)c3cccnc3)cc2)cc1Nc1nccc(-c2cccnc2)n1 | 14 | 348 | 341 | 216 | 1120 | – |

The remaining compounds from weak to strong by GI50 [4], led by results:

| GI50 [2] [nM] | GI50 [3] [nM] | GI50 [4] [nM] | GI50 [5] [nM] | Compound | GI50 at 72 h [1] [nM] | RatioGI50 (Homo sapiens) |
| --- | --- | --- | --- | --- | --- | --- |
| 100 | > 10000 | 240 | > 10000 | Cc1ccc(C(=O)N(CCN(C)C)Cc2ccc(C(=O)Nc3ccc(C)c(Nc4nccc(-c5cccnc5)n4)c3)cc2)cc1 | > 10000 | – |
| 39 | > 10000 | 231 | 104 | CCC(=O)Nc1cc(C(=O)Nc2ccc(C)c(Nc3nccc(-c4cccnc4)n3)c2)cc(C(F)(F)F)c1 | > 10000 | – |
| 19 | 5740 | 230 | 3940 | C=CC(=O)N(CCC(C)C)Cc1ccc(C(=O)Nc2ccc(C)c(Nc3nccc(-c4cccnc4)n3)c2)cc1 | 5620 | – |
| 15 | 3220 | 221 | 2920 | CCC(=O)NCc1cccc(C(=O)Nc2ccc(C)c(Nc3nccc(-c4cccnc4)n3)c2)c1 | 4750 | – |
| 54 | 8540 | 219 | > 10000 | C/C=C/C(=O)N(CCN(C)C)Cc1ccc(C(=O)Nc2ccc(C)c(Nc3nccc(-c4cccnc4)n3)c2)cc1 | > 10000 | – |
| 56 | > 10000 | 207 | > 10000 | Cc1ccc(NC(=O)c2ccc(CN(CCN(C)C)C(=O)c3cccs3)cc2)cc1Nc1nccc(-c2cccnc2)n1 | > 10000 | – |
| 14 | > 10000 | 201 | 6220 | CCC(=O)NCc1ccc(C(=O)Nc2ccc(C)c(Nc3nccc(-c4cccnc4)n3)c2)cc1 | > 10000 | – |
| 8 | 1570 | 173 | 1530 | C=CC(=O)Nc1cccc(C(=O)Nc2ccc(C)c(Nc3nccc(-c4cccnc4)n3)c2)c1 | 2480 | – |
| 59 | > 10000 | 161 | 300 | C=CC(=O)NCc1ccc(C(=O)Nc2ccc(C)c(Nc3nccc(-c4cccnc4)n3)c2)cc1C(F)(F)F | > 10000 | – |
| – | – | 155 | > 10000 | C=CC(=O)NCc1ccc(C(=O)Nc2ccc(C)c(Nc3nccc(-c4cccnc4)n3)c2)cc1 | > 10000 | – |
| 24 | 4880 | 125 | 5000 | Cc1ccc(NC(=O)c2ccc(CNCCN(C)C)cc2)cc1Nc1nccc(-c2cccnc2)n1 | > 10000 | – |
| 39 | 8640 | 123 | 6110 | Cc1ccc(NC(=O)c2ccc(CN(CCN(C)C)C(=O)C(C)C)cc2)cc1Nc1nccc(-c2cccnc2)n1 | > 10000 | – |
| 13 | 3340 | 98 | 250 | C=CC(=O)Nc1cc(C(=O)Nc2ccc(C)c(Nc3nccc(-c4cccnc4)n3)c2)cc(C(F)(F)F)c1 | 5460 | – |
| 25 | 4760 | 90 | 5750 | CCCC(=O)N(CCN(C)C)Cc1ccc(C(=O)Nc2ccc(C)c(Nc3nccc(-c4cccnc4)n3)c2)cc1 | > 10000 | – |
| 5 | 3410 | 82 | 66 | Cc1ccc(NC(=O)c2ccc(CNC(=O)c3cccnc3)c(C(F)(F)F)c2)cc1Nc1nccc(-c2cccnc2)n1 | 8330 | – |
| 17 | 5480 | 61 | 2530 | Cc1ccc(NC(=O)c2ccc(CN(CCN(C)C)C(=O)C(C)(C)C)cc2)cc1Nc1nccc(-c2cccnc2)n1 | > 10000 | – |
| 13 | 1560 | 48 | 580 | C=CS(=O)(=O)NCc1ccc(C(=O)Nc2ccc(C)c(Nc3nccc(-c4cccnc4)n3)c2)cc1 | 7710 | – |
